target: Clostridioides difficile; assay: Inhibition of Taurocholate-induced spore germination in Clostridioides difficile UK1 at […] by spectrophotometric method; type: functional

**Q.** With `C[C@H](CCC(=O)O)[C@H]1CC[C@H]2[C@@H]3[C@H](O)C[C@@H]4C[C@H](O)CC[C@]4(C)[C@H]3CC[C@]12C` [CHENODIOL] as the compound, how does the Ki read?
**A.** The Ki was 378 µM.

**Q.** How did the Ki turn out when `C[C@H](CCC(=O)O)[C@H]1CC[C@H]2[C@@H]3CC[C@@H]4C[C@H](O)CC[C@]4(C)[C@H]3CC[C@]12C` [LITHOCHOLIC ACID] was run?
**A.** Its Ki is 104 µM.

**Q.** `C[C@H](CCC(=O)O)[C@H]1CC[C@H]2[C@@H]3[C@@H](O)C[C@@H]4C[C@H](O)CC[C@]4(C)[C@H]3CC[C@]12C` [URSODIOL] was tested. Which Ki did it give?
**A.** The Ki was 213 µM.

system: Clostridioides difficile; assay: Inhibition of Taurocholate-induced spore germination in Clostridioides difficile R20291 in the presence of glycine measured every minute for 2 hrs; type: functional
How it was run: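 HistoDenz-purified spores were heat-activated at 68°C for 30 min and set to OD580 1.0 in 100 mM sodium phosphate pH 6.0 with 5 mg/ml bicarbonate. They were incubated with varied analog concentrations plus 6 mM taurocholate and 12 mM glycine. OD580 was read each minute for 2 h and normalized to t0. IC50 came from extent of germination plotted against log concentration.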

**Q.** How did the IC50 turn out when `C[C@H](CCC(=O)Nc1ccccc1)[C@H]1CC[C@H]2[C@@H]3CC[C@@H]4C[C@H](O)CC[C@]4(C)[C@H]3C[C@H](O)[C@]12C` was run?
**A.** The IC50 was 1.3 µM.

**Q.** Which IC50 does the source give for `COc1ccccc1NC(=O)CC[C@@H](C)[C@H]1CC[C@H]2[C@@H]3[C@H](O)C[C@@H]4C[C@H](O)CC[C@]4(C)[C@H]3CC[C@]12C` here?
**A.** The IC50 was 6 µM.

**Q.** `C[C@H](CCC(=O)Nc1ccccc1)[C@H]1CC[C@H]2[C@@H]3[C@H](O)C[C@@H]4C[C@H](O)CC[C@]4(C)[C@H]3CC[C@]12C` was tested. Which IC50 did it give?
**A.** The IC50 was 4 µM.

**Q.** `COc1ccccc1NC(=O)CC[C@@H](C)[C@H]1CC[C@H]2[C@@H]3CC[C@@H]4C[C@H](O)CC[C@]4(C)[C@H]3C[C@H](O)[C@]12C` was tested. Which IC50 did it give?
**A.** The IC50 was 2.4 µM.

system: Clostridioides difficile; assay: Inhibition of Taurocholate-induced spore germination in Clostridioides difficile R20291 assessed as remaining germination activity at 125 uM in the presence of glycine measured every minute for 2 hrs relative to control; type: functional
How it was run: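 Spores purified on a HistoDenz gradient, heat-activated at 68°C for 30 min, washed, then diluted to OD580 1.0 in 100 mM sodium phosphate pH 6.0 with 5 mg/ml sodium bicarbonate. Compound at 125 μM final, in triplicate, with 6 mM taurocholate and 12 mM glycine. OD580 read every minute for 2 h and normalized to time zero. Percent germination given with standard deviation.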

**Q.** With `C[C@H](CCC(=O)Nc1ccccc1)[C@H]1CC[C@H]2[C@@H]3CC[C@@H]4C[C@H](O)CC[C@]4(C)[C@H]3C[C@H](O)[C@]12C` as the compound, how does the Activity read?
**A.** The Activity was 3%.

**Q.** Which Activity does the source give for `C[C@H](CCC(=O)Nc1cccc(F)c1)[C@H]1CC[C@H]2[C@@H]3[C@@H](O)C[C@@H]4C[C@H](O)CC[C@]4(C)[C@H]3CC[C@]12C` here?
**A.** The Activity was 100%.

**Q.** Which Activity does the source give for `COc1ccccc1NC(=O)CC[C@@H](C)[C@H]1CC[C@H]2[C@@H]3[C@H](O)C[C@@H]4C[C@H](O)CC[C@]4(C)[C@H]3CC[C@]12C` here?
**A.** The Activity was 31%.

**Q.** Which Activity does the source give for `Cc1ccc(F)cc1NC(=O)CC[C@@H](C)[C@H]1CC[C@H]2[C@@H]3CC[C@@H]4C[C@H](O)CC[C@]4(C)[C@H]3CC[C@]12C` here?
**A.** The Activity was 100%.

**Q.** Which Activity does the source give for `C[C@H](CCC(=O)Nc1ccccc1)[C@H]1CC[C@H]2[C@@H]3[C@@H](O)C[C@@H]4C[C@H](O)CC[C@]4(C)[C@H]3CC[C@]12C` here?
**A.** The Activity was 57%.

**Q.** How did the Activity turn out when `Cc1ccc(F)cc1NC(=O)CC[C@@H](C)[C@H]1CC[C@H]2[C@@H]3CC[C@@H]4C[C@H](O)CC[C@]4(C)[C@H]3C[C@H](O)[C@]12C` was run?
**A.** Its Activity is 65%.

**Q.** How did the Activity turn out when `C[C@H](CCC(=O)Nc1ccccc1)[C@H]1CC[C@H]2[C@@H]3[C@H](O)C[C@@H]4C[C@H](O)CC[C@]4(C)[C@H]3CC[C@]12C` was run?
**A.** The Activity was 14%.

**Q.** With `COc1ccccc1NC(=O)CC[C@@H](C)[C@H]1CC[C@H]2[C@@H]3[C@@H](O)C[C@@H]4C[C@H](O)CC[C@]4(C)[C@H]3CC[C@]12C` as the compound, how does the Activity read?
**A.** The Activity was 100%.

**Q.** Which Activity does the source give for `C[C@H](CCC(=O)Nc1cccc(F)c1)[C@H]1CC[C@H]2[C@@H]3CC[C@@H]4C[C@H](O)CC[C@]4(C)[C@H]3CC[C@]12C` here?
**A.** Its Activity is 100%.

**Q.** Which Activity does the source give for `C[C@H](CCC(=O)Nc1cccc(F)c1)[C@H]1CC[C@H]2[C@@H]3CC[C@@H]4C[C@H](O)CC[C@]4(C)[C@H]3C[C@H](O)[C@]12C` here?
**A.** The Activity was 59%.

**Q.** Which Activity does the source give for `Cc1ccc(F)cc1NC(=O)CC[C@@H](C)[C@H]1CC[C@H]2[C@@H]3[C@H](O)C[C@@H]4C[C@H](O)CC[C@]4(C)[C@H]3CC[C@]12C` here?
**A.** Its Activity is 66%.

**Q.** With `COc1ccccc1NC(=O)CC[C@@H](C)[C@H]1CC[C@H]2[C@@H]3CC[C@@H]4C[C@H](O)CC[C@]4(C)[C@H]3CC[C@]12C` as the compound, how does the Activity read?
**A.** The Activity was 100%.

**Q.** Which Activity does the source give for `C[C@H](CCC(=O)Nc1ccccc1)[C@H]1CC[C@H]2[C@@H]3CC[C@@H]4C[C@H](O)CC[C@]4(C)[C@H]3CC[C@]12C` here?
**A.** The Activity was 100%.

**Q.** How did the Activity turn out when `C[C@H](CCC(=O)Nc1cccc(F)c1)[C@H]1CC[C@H]2[C@@H]3[C@H](O)C[C@@H]4C[C@H](O)CC[C@]4(C)[C@H]3CC[C@]12C` was run?
**A.** The Activity was 100%.

**Q.** For `COc1ccccc1NC(=O)CC[C@@H](C)[C@H]1CC[C@H]2[C@@H]3CC[C@@H]4C[C@H](O)CC[C@]4(C)[C@H]3C[C@H](O)[C@]12C`, which Activity is on record?
**A.** The Activity was 0.4%.

**Q.** How did the Activity turn out when `Cc1ccc(F)cc1NC(=O)CC[C@@H](C)[C@H]1CC[C@H]2[C@@H]3[C@@H](O)C[C@@H]4C[C@H](O)CC[C@]4(C)[C@H]3CC[C@]12C` was run?
**A.** The Activity was 100%.

target: Clostridioides difficile; assay: Inhibition of Taurocholate-induced spore germination in Clostridioides difficile 630 in presence of glycine measured every minute for 90 mins; type: functional

**Q.** For `C[C@H](CCC(=O)Nc1cccc(S(=O)(=O)O)c1)[C@H]1CC[C@H]2[C@@H]3[C@H](O)C[C@@H]4C[C@H](O)CC[C@]4(C)[C@H]3C[C@H](O)[C@]12C`, which Ki is on record?
**A.** The Ki was 50 µM.
